This is a sample that favours compounds with a hit; in the whole collection about 4.2% have one here.
GalR3 antag: GalR3 antagonists in HEK293 cells, primary screen, cell-based, fluorescence readout; Galanin receptor type 3 (Homo sapiens), O60755; HEK293 GalR3-CNG cAMP membrane potential fluorescence; galR3 body fused to GalR1 C-terminus; 0.44% of 360,000 active; inhibition, % at 3 µM;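 active = inhibition above the screen-wide average plus 3 SD, cut at about 13% in these data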;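 also: forskolin and galanin both at EC90 stimulate the cells; cAMP rise reported by CNG channel membrane potential dye signal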
CHO parental Ca: ATP-evoked calcium signal inhibitors, parental CHO, primary screen, counter-screen for OX1R antagonist project, cell-based, fluorescence, Fluo-8 calcium dye; parental CHO-K1, ATP-induced calcium, Fluo-8 fluorescence; 0.63% of 330,000 active; inhibition, % at 5.6 µM;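 active = inhibition above that plate's mean sample inhibition plus 3 SD, cut at about 26% in these data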
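Assay system: parental CHO cells; Read-out basis: percent inhibition of ATP-evoked calcium rise, normalized to controls; Benchmarks: ATP and no-ATP DMSO wells; Compound dosing: single nominal dose of 5.6 µM per compound; Signal: Fluo-8 calcium dye fluorescence; Also added: ATP as calcium-mobilizing challenge; Repeats: singlicate.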
TAAR1 antag: human TAAR1 antagonists, primary screen, Fluo-8 calcium fluorescence, CHO RD-HGA16 cells; inhibition, % at 3 µM; antagonist; AID 624466, 2012; Trace amine-associated receptor 1 (Homo sapiens), Q96RJ0; 1.5% of 360,000 active;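 active = inhibition above a per-plate cutoff, the mean inhibition of test compounds on that plate plus 3 SD, cut at about 49% in these data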
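Test system: RD-HGA16 CHO cells with stable hTAAR1 and Gα16 / Probe or stimulus: EC80 β-phenethylamine stimulus / Times: seeding 17-24 h prior, 75-min 37 °C, 30-min RT dye loading / Detection: Fluo-8 calcium-sensitive fluorescence / Read-out basis: % inhibition scaled between DMSO and EC80 PEA controls / Repeats: singlicate, one well per test compound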
OX1R antag-1: antagonists of human orexin 1 receptor (OX1R) | Orexin/Hypocretin receptor type 1 (Homo sapiens), O43613 | OX1R-expressing cells, FRET antagonist read-out | inhibition, % at 6.6 µM | 1.8% of 330,000 active | AID 485270, 2010; in the data active = inhibition mostly above about 38%, no sharp cut-off; inactive = mostly below about 40%
Target sequence (O43613 whole entry, looked up): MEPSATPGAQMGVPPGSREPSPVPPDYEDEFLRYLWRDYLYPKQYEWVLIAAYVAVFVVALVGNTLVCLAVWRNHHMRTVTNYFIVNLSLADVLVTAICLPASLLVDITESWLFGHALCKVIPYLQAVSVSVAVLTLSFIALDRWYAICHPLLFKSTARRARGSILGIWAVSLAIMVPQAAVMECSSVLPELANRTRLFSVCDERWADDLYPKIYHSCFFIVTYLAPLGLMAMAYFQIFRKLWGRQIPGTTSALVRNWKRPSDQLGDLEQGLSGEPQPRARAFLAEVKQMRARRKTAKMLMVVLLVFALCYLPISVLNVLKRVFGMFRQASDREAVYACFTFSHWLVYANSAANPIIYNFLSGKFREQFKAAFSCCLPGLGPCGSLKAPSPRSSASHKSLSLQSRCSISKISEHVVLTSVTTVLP
TAAR1 ag: human TAAR1 agonists, primary screen, Fluo-8 calcium fluorescence, CHO RD-HGA16 cells | AID 624467, 2012 | activation, % at 3 µM | 0.99% of 360,000 active | Trace amine-associated receptor 1 (Homo sapiens), Q96RJ0 | vehicle wells 0%, saturating PEA agonist 100%;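 active = activation above the mean activation of all test compounds in the run plus 3 SD, cut at about 38% in these data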
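Assay system: CHO-derived RD-HGA16 cells with stable Gα16 and human TAAR1; timing: 17-24 h seeding, 75 min 37 °C dye, 30 min RT; read-out: % activation from peak over basal fluorescence ratio, DMSO-to-PEA scaled; measured by: kinetic Fluo-8 calcium fluorescence; benchmarks: low control DMSO, high control PEA (EC100); doses: 3 µM single concentration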
OX1R antag-2: OX1R (HCRTR1) antagonists, primary screen, fluorescence, CHO/OX1R cells, Fluo-8 calcium, orexin A. Fluo-8 calcium fluorescence. inhibition, % at 5 µM. 0.43% of 330,000 active. AID 434989, 2010;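 active = inhibition above its plate's threshold, mean inhibition of all tested compounds on the plate plus 3 SD, cut at about 37% in these data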
Numbers stand for hits; – = inactive; · = not tested or not shown.

SMILES | GalR3 antag | CHO parental Ca | TAAR1 antag | OX1R antag-1 | TAAR1 ag | OX1R antag-2
Cc1cc(-c2ccco2)c(C#N)c2nc3ccccc3n12 | – | – | – | 100 | – | –
COc1ccc(CCNc2ccc([N+](=O)[O-])cn2)cc1 | – | · | – | · | – | ·
O=C(/C=C/c1ccccc1)Nc1ccc(CN2CCOCC2)cc1 | – | – | – | – | – | –
CC1CN(c2ccc([N+](=O)[O-])cc2Cl)CCN1S(C)(=O)=O (stereo unspecified) | – | – | – | – | – | –
CSC1=NSC2=NC(=O)/C(=C\c3coc4ccccc4c3=O)C(=N)N12 | – | – | 107.4 | – | 383.0 | –
CCOc1ccccc1/C=N/NC(=O)c1cccc(S(=O)(=O)N2CCOCC2)c1 | – | – | – | – | – | –
O=C(C1CCC1)N1CCc2cc(S(=O)(=O)NCCN3CCN(c4ccccc4F)CC3)ccc21 | – | 51 | – | – | – | –
COc1cc2c(cc1OC)CN(c1ccc3ccccc3n1)CC2 | – | – | – | 73 | – | –
Cc1c(N(C)S(=O)(=O)c2cc(C(=O)Nc3ccccn3)ccc2Cl)c(=O)n(-c2ccccc2)n1C | – | – | – | – | – | –
O=C(Nc1ccccc1)c1ccccc1OCC(O)CN1C(=O)c2ccccc2S1(=O)=O (stereo unspecified) | – | – | 65 | – | – | –
C=CCn1c(SCC(=O)Nc2cccc(S(N)(=O)=O)c2)nc2sc(C)c(C)c2c1=O | – | – | – | 33 | – | –
C=CCNc1ncnc2c1ncn2[C@H]1CN(CCc2ccccc2)C[C@@H](CO)O1 | – | · | – | · | 37.6 | ·
CC1Oc2ccccc2N(CC(=O)NCC2CCCO2)C1=O (stereo unspecified) | – | – | – | – | – | –
COc1ccc(-c2nc(Cc3ccc(Cl)cc3)no2)cc1OC | – | – | – | – | – | –
S=C(CN1CCCC1=S)NCCc1ccccc1 | – | – | – | – | 40 | –
O=C1c2cccc(O)c2C(=O)c2c(O)cc(CO)cc21 | · | – | · | 48.1 | · | –
C#CCSc1nc(-c2cccs2)ccc1C#N | – | – | – | – | – | –
O=C(Nc1nccs1)c1ccc2nccnc2c1 | – | – | – | 46.1 | – | –
COCCNC(=O)/C(C#N)=C/c1ccc(OC(=O)c2cccs2)c(OC)c1 | – | · | – | · | – | ·
N#C/C(=N\Nc1ccc(Cl)cc1)C(N)=S | – | – | – | 49 | – | –
O=C(O)CCC(=O)NC1CCCCC1 | – | – | – | – | – | –
O=C(Nc1ccccc1F)c1ccc(-c2cccc([N+](=O)[O-])c2)o1 | – | – | – | 64 | – | –
CN(C(=O)CN1C(=O)c2ccc([N+](=O)[O-])cc2C1=O)C1CCCCC1 | – | – | – | 64 | – | –
CC(=O)Nc1ccc(/C(C)=N/Nc2nc(N3CCOCC3)nc(N3CCOCC3)n2)cc1 | – | – | – | – | – | –
CCOC(=O)c1c(C)[nH]c(C)c1C(=O)COC(=O)c1cc2ccccc2cc1O | – | – | – | 72 | – | –
SMILES | GalR3 antag | CHO parental Ca | TAAR1 antag | OX1R antag-1 | TAAR1 ag | OX1R antag-2
COc1ccc(NC(=O)c2cc(-c3cc(OC)c(OC)c(OC)c3)nc3ccccc23)cc1OC | – | – | 55 | – | – | –
Cc1sc2ncnc(NCC(C)(C)N3CCOCC3)c2c1C | – | – | – | 82 | – | –
COc1cccc(CNC(=O)CCS(=O)(=O)c2cccc3nonc23)c1 | – | – | – | 59 | – | –
CCOC(=O)Cn1cnc2c(nnn2-c2ccc(F)cc2)c1=O | · | – | – | – | – | –
COc1cccc(C(=O)N2CCN(S(C)(=O)=O)CC2)c1 | – | – | – | – | – | –
CC(=O)NN1C(=O)c2ccccc2NC1c1cccc([N+](=O)[O-])c1 (stereo unspecified) | – | – | – | – | – | –
Clc1ccc(CNC2CCCC2)c(Cl)c1 | – | – | – | – | – | –
Cc1ccc2nc(SCC(=O)Nc3ccc4c(c3)OCCO4)nc(=O)n2c1 | – | – | – | – | – | –
O=C(Nc1ccc(-c2nc3ccccc3o2)cc1)C1CCCO1 (stereo unspecified) | – | – | – | – | – | –
O=C(Nc1nc(-c2ccccc2)cs1)c1ccc(N2CCOCC2)c([N+](=O)[O-])c1 | · | 41 | · | 80 | · | –
Cc1ccc(OCCCC(=O)N2CCN(S(=O)(=O)c3cccc(F)c3)CC2)cc1 | – | – | – | – | – | –
Nc1nc(SCC(=O)N2CCN(c3ccccc3)CC2)n[nH]1 | – | – | – | – | – | –
Cc1ccc(S(=O)(=O)c2ccc(C)cc2)cc1 | – | – | – | – | – | –
CSc1nnc(-c2cc(Br)ccc2N=Cc2c(C)[nH]n(-c3ccccc3)c2=O)c(=O)[nH]1 | – | – | – | 48 | – | –
CC1=[N+](C)c2c(ccc3cccnc23)C1(C)C | 24 | · | – | · | – | ·
O=C(CCSc1nnc(-c2ccco2)o1)Nc1ccc(Cl)cc1 | – | – | – | – | 41 | –
Cc1ccsc1C=Nc1c(C)n(C)n(-c2ccccc2)c1=O | – | – | – | – | – | –
Nc1nc(Cl)cc(N2CCCC2)n1 | – | – | – | – | – | –
CC(C)(C)c1ccc(NC(=O)COc2ccc(-n3ccnc3)cc2)cc1 | – | 44.1 | 56.9 | – | – | 62.0
CC(C)(C)C(=O)NC(=S)NNC(=O)c1sc2ccccc2c1Cl | · | 40 | · | – | · | 69
